Vif imaging: HIV Vif self-association inhibitors, primary screen, imaging, HEK293T, single point. HEK293T cells, Vif self-association by quenched fluorescence, 24 h. inhibition, % at 7.49 µM. hit rate 0.35% among 340,000. AID 602346, 2012; in the data active = inhibition above about 50%, passing the limit was not always enough; inconclusive = no clear call, values can overlap the other calls; inactive = below about 31%
T cell modulator: modulators of CD8 T cell-vesicle binding, primary screen, mouse 2C CD8+ T cells, flow cytometry; 2C CD8+ T cell-vesicle binding; stronger effect = lower value; response (vesicle binding), % at 7 µM; hit rate 0.068% among 330,000; AID 2052, 2009;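 active = response, share of CD8 T cells binding vesicles, and their 90th percentile fluorescence all below set limits, cut at about 80% in these data, passing the limit was not always enough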;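 also: values below 100% mean blocked vesicle binding to the CD8+ T cells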
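Material: murine 2C transgenic CD8+ T lymphocytes / Also added: QL9-peptide-loaded Drosophila micro-vesicles bearing Ld, ICAM-1 and B7-1 / Schedule: binding step 1.5 h, 37 °C, antibody labelling 20 min, ice / Signal: flow cytometry, PE anti-B7-1 (FL2) versus Alexa647 anti-CD8 (FL8), PFA-fixed / Evaluation: percent CD8+ FL2 mean versus row control / Benchmarks: naked versus QL9-loaded vesicles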
Myeloid diff MLP: induction of myeloid progenitor differentiation, primary screen, cell-based, flow cytometry, MLPCN library; ER-HoxA9 myeloid progenitors, lysozyme-GFP differentiation; AID 624256, 2012; hit rate 1% among 360,000; calls only at 10 µM;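 active = normalized GFP-positive differentiation at or above the plate's own cutoff, the solvent-only control mean plus 3 SD; inconclusive = no clear call, values can overlap the other calls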;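 also: cells exposed to compound for four days before flow analysis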
Casp6 inh: human caspase-6 inhibitors, primary screen, biochemical, VEID-R110 fluorescence, single point, set 2 | AID 686996, 2013 | P55212 | hit rate 0.53% among 350,000 | inhibition, % at 12.5 µM | purified caspase-6, Z-VEID-R110 cleavage fluorescence;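 active = mean inhibition across replicates at least about 35%, with every replicate also reaching that limit, limit read from the data; inconclusive = only one of the two criteria met; inactive = neither criterion met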;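 also: 0% = median of neutral control wells and 100% = no fluorescence left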
Target sequence (P55212 24-179 limits assumed): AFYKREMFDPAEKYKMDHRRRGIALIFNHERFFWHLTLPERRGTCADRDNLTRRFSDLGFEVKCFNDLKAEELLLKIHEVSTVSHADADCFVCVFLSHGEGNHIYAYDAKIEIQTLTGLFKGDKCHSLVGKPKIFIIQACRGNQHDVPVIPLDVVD
Target sequence (P55212 194-293 limits assumed): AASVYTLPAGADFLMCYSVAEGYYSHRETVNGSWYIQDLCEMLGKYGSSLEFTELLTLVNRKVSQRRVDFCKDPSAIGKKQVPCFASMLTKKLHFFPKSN
* = called active by the depositor; i = inactive; ? = inconclusive; · = no result given; + = active, no number. This is a sample that favours compounds with a hit; in the whole collection about 1.4% have one here.

SMILES	Vif imaging	T cell modulator	Myeloid diff MLP	Casp6 inh
CCOc1cc(/C=C2\CCC/C(=C\c3cc(Cl)c(O)c(OCC)c3)C2=O)cc(Cl)c1O	18	237	+	·
CCS(=O)(=O)Nc1cccc(C2=NN(S(C)(=O)=O)C(c3ccccc3)C2)c1 (configuration not stated)	-9	415	i	-2
O=C(Cc1sc(Nc2ccccc2)nc1-c1ccccc1)NCc1ccccc1	98*	75	i	0
C/C=C/c1ccc([C@H]2[C@@H](CO)N(C(=O)c3cnccn3)C23CN(C(=O)C2CC2)C3)cc1	·	·	·	1
COc1ccc(CNC(=O)Nc2cccc(Cl)c2)cc1	2	356	i	·
O=C(Nc1ccccc1)c1ccccc1OCc1cccc([N+](=O)[O-])c1	-7	824	i	36*
COc1ccc(SCC(O)Cn2c3ccccc3c3ccccc32)c(OC)c1 (configuration not stated)	·	·	+	0
N#C[C@H]1[C@H](c2ccccc2C2=CCCCC2)[C@H](CO)N1C(=O)c1cccc(F)c1	·	·	·	-2
O=C1NN(c2ccccc2)C(=O)/C1=C/c1ccc(-c2ccc(Cl)c(C(=O)O)c2)o1	4	·	i	55*
Cc1ccc(S(=O)(=O)N2CCN(C(=O)CNC(=O)c3ccc(Cl)cc3)CC2)cc1	-3	37*	i	-3
CN1CCN(C(=S)c2ccc(OCC(=O)Nc3cccc(C(F)(F)F)c3)cc2)CC1	54*	104	i	-4
COC(=O)c1ccc(N)c(N=CC2=C(O)CC(C)(C)CC2=O)c1	-10	283	+	15
O=S(=O)(NC[C@H]1CC[C@@H]2NC[C@@H]2O1)c1ccccc1F	·	·	·	-4
O=C(Nc1cc(F)ccc1F)N1CC(=O)N2[C@H](CO)[C@@H](c3ccc(C#CC4CCCC4)cc3)[C@H]2C1	·	·	·	0
N#Cc1c(SCC(=O)Nc2ccc(C(F)(F)F)cc2)sc2c(O)cc(=O)[nH]c12	11	415	i	41*
C=CCNC(=S)/N=c1/ccccn1CCC	-6	219	+	1
C/C(=N\NC(=O)c1c([N+](=O)[O-])c(C)nn1C)c1ccc(NC(=O)C2CCCC2)cc1	64*	329	?	2
O=C1C(=Cc2cn(-c3ccccc3)nc2-c2ccc(OCc3ccccc3F)cc2)SC(=S)N1CCS(=O)(=O)O	-14	·	i	75*
COc1ccc(OC)c(/C=C2\SC(=S)N(NS(=O)(=O)c3ccc(C)cc3)C2=O)c1	3	247	i	0
Cc1nn(CCc2nc(-c3ccco3)cs2)c2[nH]c(=O)cc(C(F)(F)F)c12	20	237	i	49*
O=C(Cn1c(=O)sc2ccccc21)NCc1ccccn1	2	267	+	1
COc1ccccc1CNC(=O)C[C@H]1C=C[C@H](NC(C)=O)[C@@H](CO)O1	·	·	·	-1
CCOc1ccc2nc(NCCNC(=O)Nc3ccccc3)c(C#N)cc2c1	57*	404	i	·
COc1ccc(C(c2nnnn2-c2ccc(OC)cc2)N2CCN(C/C=C/c3ccccc3)CC2)cc1 (configuration not stated)	5	·	i	-1
CCN1/C(=C/c2ccc3cc(C)ccc3[n+]2CC)Sc2ccc3sccc3c21	16	i	+	·
SMILES	Vif imaging	T cell modulator	Myeloid diff MLP	Casp6 inh
COc1cccc(/C=N/Nc2nc(C)cc(=O)[nH]2)c1OC	·	200	·	42*
Cc1ccc(-c2ccc3c(c2)O[C@H](CN(C)Cc2ccccn2)[C@@H](C)CN([C@@H](C)CO)S3(=O)=O)cc1	·	·	·	1
Cc1ccc(/C=C2\SC(N3CCCCC3)=NC2=O)cc1	-4	296	i	1
COC(=O)C[C@@H]1CC[C@@H]2[C@H](COC[C@H](O)CN2C(=O)Nc2ccccc2OC)O1	·	·	·	-5
COc1ccc(N2CCN(C(=O)c3cccc(NS(=O)(=O)c4cccc(F)c4)c3)CC2)cc1	1	·	i	1
CC(C)=CCC/C(C)=C/CNC(=O)C[C@H]1C[C@H](C(=O)N2CCCCC2)[C@@]2(CCc3ccccc3)c3[nH]c4ccc(Cl)cc4c3CCN2C1=O	-15	·	i	-2
CC(C)(C)NC(=O)C(c1cccs1)N(C(=O)c1csnn1)c1cccc(F)c1 (configuration not stated)	3	233	i	3
O=C(NCC(=O)N1CCN(S(=O)(=O)c2cccs2)CC1)c1ccc(Cl)cc1	58*	279	i	·
CCCNC(=O)N[C@H]1CC[C@@H](CC(=O)N2CCN(C)CC2)O[C@H]1CO	·	·	·	-1
CN(C)c1cccc2c1c(NS(=O)(=O)c1cn(C)cn1)nn2C	10	341	i	52*
CCOc1ccccc1N1CCN(C(=O)/C=C/c2cccc([N+](=O)[O-])c2)CC1	-6	420	+	·
COc1ccc2c([N+](=O)[O-])c(Cl)[nH]c2c1	-8	433	i	63*
O=CN/C=C/c1cc(O)ccc1O	-9	392	i	70*
COCC(=O)N(C)C[C@H]1Oc2cc(-c3ccc(C#N)cc3)ccc2S(=O)(=O)N([C@@H](C)CO)C[C@H]1C	·	·	·	2
Cc1ccc(NC(=O)CSc2nnc(-c3ccco3)n2N)cc1F	8	320	+	2
Cc1nc2ccc(NS(=O)(=O)c3c(F)cc(F)cc3Br)cc2s1	-42	231	i	40*
COc1ccc2nc(N3C(=O)C(O)=C(C(=O)c4ccco4)C3c3ccc(C)o3)sc2c1 (configuration not stated)	-13	·	i	33
CNC[C@H]1OCCCC[C@H](C)Oc2ccc(NC(=O)NC3CCCCC3)cc2C(=O)N([C@H](C)CO)C[C@H]1C	·	·	·	-1
Cc1noc(/C=C/N(C)C)c1S(=O)(=O)N1CCCC(C(=O)Nc2ccccc2F)C1 (configuration not stated)	12	i	+	2
O=C(C1CCCC1)N1CC(=O)N2[C@@H](CO)[C@H](c3ccc(-c4ccccc4F)cc3)[C@@H]2C1	·	·	·	3
Cc1sc2ncnc(N3CCC(C(=O)Nc4cc(S(C)(=O)=O)ccc4Cl)CC3)c2c1C	-6	240	i	2
N#Cc1cc(Sc2ccccn2)c([N+](=O)[O-])cc1C#N	2	330	+	1
COc1ccc2c3c(n(C)c2c1)[C@H](CO)N(C(=O)c1ccc(F)cc1)CC31CCN(CC2CCOCC2)CC1	·	·	·	1
CC1CCN(CCCNC(=O)c2ccc3c(=O)n(CCc4ccccc4)c(=O)[nH]c3c2)CC1	52*	222	i	·
O=C(C[C@H]1CC[C@@H](NS(=O)(=O)c2cccc(F)c2)[C@@H](CO)O1)NCc1ccc2c(c1)OCO2	·	·	·	0
CNC[C@H]1Oc2ccc(NC(=O)Nc3cccc4ccccc34)cc2CC(=O)N([C@H](C)CO)C[C@@H]1C	·	·	·	-1
CCOC(=O)c1ccc(N2N=C(C)/C(=C/C=C/c3ccco3)C2=O)cc1	-14	446	i	·
CCOC(=O)C1=C(C)N=c2sc(=Cc3cc(Cl)c(OCC(=O)O)c(OC)c3)c(=O)n2C1c1ccccc1Cl (configuration not stated)	9	·	+	28
Cc1cccc(NS(=O)(=O)c2ccc(-c3ccc(=O)[nH]n3)o2)c1	0	117	i	5

High-throughput results: PubChem, several laboratories
